Measurements: article PMC12120100 (Scientific Reports, 2025)

Key:
Assay in all cases: Alkaline comet assay
Format in all cases: cell-based, human
[1] = tested on: HT-29 cells; conditions: HT-29, 20 µM (positive control), 24 h, ± SEM
Outline: (§1)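 Alkaline comet assay. Cells seeded in 6-well plates at 150 000 (HT-29), 250 000 (PC3) or 600 000 (PBLs) per 2 mL and left 24 h, then exposed 24 h (37 °C, 5% CO2) to test compound at 0.5, 1 and 2 µM. Controls: untreated and 20 µM bleomycin. Cells pelleted at 1400 rpm, 10 min, 4 °C. Slides stained with DAPI (1 µg/ml); about 100 cells/slide scored. Output: mean % tail DNA ± SEM; ANOVA with Dunnett's test.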

[2] = tested on: PBLs; conditions: 20 µM (positive control), 24 h, ± SEM
Outline: as §1

[3] = tested on: PC-3 cells; conditions: PC-3, 20 µM (positive control), 24 h, ± SEM
Outline: as §1

bleomycin
DNA damage (mean tail DNA %) [1]: 33.58 ± 3.62% | DNA damage (mean tail DNA %) [2]: 41.33 ± 1.95% | DNA damage (mean tail DNA %) [3]: 44.99 ± 2.37%
